Measurements taken from ChEMBL document CHEMBL2424622, “Development of amino-pyrimidine inhibitors of c-Jun N-terminal kinase (JNK): kinase profiling guided optimization of a 1,2,3-benzotriazole lead” (Bioorg Med Chem Lett, 2013).

Columns and labels:
[1] = biological target: Ribosomal protein S6 kinase alpha-3 (Homo sapiens) (UniProt P51812); assay: Competitive binding affinity to RPS6KA3 domain 1 (unknown origin) at 10 uM in presence of ATP relative to control
Method in brief: (§1)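 In vitro ATP-site competition binding assay across a diverse panel of 128 kinases, with compound tested at a single concentration. Kinase selectivity scores (S15) were calculated from the panel profiles.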

[2] = biological target: T1, Ephrin type-B receptor 4 (Homo sapiens) (UniProt P54760); assay: Competitive binding affinity to EPHB4 (unknown origin) at 10 uM in presence of ATP relative to control
T1 sequence (whole entry): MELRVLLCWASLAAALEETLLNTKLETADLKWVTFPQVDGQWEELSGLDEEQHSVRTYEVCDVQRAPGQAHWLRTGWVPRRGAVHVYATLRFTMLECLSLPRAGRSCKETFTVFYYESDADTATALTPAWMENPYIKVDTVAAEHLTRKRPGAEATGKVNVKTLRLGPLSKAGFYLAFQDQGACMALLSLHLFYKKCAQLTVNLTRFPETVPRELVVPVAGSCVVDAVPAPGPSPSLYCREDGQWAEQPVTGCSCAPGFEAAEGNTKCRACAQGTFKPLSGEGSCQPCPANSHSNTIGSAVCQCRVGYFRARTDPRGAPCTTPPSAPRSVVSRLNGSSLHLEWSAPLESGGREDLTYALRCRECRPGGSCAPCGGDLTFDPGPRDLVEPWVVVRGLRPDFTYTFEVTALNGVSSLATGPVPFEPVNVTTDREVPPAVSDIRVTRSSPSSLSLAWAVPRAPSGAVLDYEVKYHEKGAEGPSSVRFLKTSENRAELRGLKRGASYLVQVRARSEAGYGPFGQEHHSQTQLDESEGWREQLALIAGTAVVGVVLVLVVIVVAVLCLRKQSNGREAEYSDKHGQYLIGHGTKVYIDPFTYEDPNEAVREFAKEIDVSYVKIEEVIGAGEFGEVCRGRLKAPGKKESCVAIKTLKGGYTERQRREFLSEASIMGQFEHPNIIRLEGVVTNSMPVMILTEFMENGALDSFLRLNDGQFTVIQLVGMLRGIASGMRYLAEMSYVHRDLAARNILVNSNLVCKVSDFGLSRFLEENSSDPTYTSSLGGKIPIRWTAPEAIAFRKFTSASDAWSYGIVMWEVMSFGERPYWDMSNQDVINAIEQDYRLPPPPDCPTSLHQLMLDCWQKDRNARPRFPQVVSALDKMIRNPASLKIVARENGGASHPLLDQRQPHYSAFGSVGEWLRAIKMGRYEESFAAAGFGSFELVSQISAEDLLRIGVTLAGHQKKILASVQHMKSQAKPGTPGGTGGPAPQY
Method in brief: (§2)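 In vitro ATP-site competition binding assay, part of profiling against a diverse panel of 128 kinases. Each compound was tested at a single concentration of 10 µM. Kinome selectivity was summarized as S15 selectivity scores.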

[3] = biological target: Fibroblast growth factor receptor 3 (Homo sapiens) (UniProt P22607); assay: Competitive binding affinity to FGFR3 (unknown origin) at 10 uM in presence of ATP relative to control; method in brief: as §2
Chain of Fibroblast growth factor receptor 3 (Homo sapiens) (P22607 23-806 limits assumed): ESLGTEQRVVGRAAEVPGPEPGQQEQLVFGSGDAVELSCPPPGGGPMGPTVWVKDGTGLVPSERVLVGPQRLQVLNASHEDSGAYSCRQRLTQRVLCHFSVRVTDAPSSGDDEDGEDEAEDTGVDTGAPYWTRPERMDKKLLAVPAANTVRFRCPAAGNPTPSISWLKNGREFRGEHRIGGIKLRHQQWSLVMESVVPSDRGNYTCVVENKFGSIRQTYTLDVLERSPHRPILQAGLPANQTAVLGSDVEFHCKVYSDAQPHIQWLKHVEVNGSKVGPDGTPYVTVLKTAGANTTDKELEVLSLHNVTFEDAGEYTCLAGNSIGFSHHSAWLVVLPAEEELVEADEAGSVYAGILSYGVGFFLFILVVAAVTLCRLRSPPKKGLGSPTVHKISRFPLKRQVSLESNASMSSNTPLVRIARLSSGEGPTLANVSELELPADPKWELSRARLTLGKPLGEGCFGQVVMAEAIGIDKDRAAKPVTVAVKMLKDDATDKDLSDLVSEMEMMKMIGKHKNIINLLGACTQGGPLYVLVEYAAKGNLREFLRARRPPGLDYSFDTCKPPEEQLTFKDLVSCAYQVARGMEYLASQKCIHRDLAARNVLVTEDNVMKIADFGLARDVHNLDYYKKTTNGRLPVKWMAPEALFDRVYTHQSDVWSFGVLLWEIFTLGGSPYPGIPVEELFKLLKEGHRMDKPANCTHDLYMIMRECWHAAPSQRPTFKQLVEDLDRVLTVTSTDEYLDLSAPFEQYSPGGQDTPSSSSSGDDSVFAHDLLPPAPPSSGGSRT

[4] = biological target: Casein kinase I isoform gamma-1 (Homo sapiens) (UniProt Q9HCP0); assay: Competitive binding affinity to CSNK1G1 (unknown origin) at 10 uM in presence of ATP relative to control
Chain of Casein kinase I isoform gamma-1 (Homo sapiens) (Q9HCP0 whole entry, looked up, canonical isoform): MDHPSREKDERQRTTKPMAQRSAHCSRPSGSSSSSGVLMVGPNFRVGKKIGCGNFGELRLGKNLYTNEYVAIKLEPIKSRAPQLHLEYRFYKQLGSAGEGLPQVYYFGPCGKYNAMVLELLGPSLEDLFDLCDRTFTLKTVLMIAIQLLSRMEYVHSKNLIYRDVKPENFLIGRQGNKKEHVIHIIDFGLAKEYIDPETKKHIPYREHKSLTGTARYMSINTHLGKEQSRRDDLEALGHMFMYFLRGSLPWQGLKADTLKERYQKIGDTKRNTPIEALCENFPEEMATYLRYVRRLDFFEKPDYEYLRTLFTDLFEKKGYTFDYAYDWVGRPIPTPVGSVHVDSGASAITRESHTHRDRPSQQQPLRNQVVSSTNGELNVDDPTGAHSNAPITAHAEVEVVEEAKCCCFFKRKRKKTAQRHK

[5] = biological target: Casein kinase I isoform gamma-2 (Homo sapiens) (UniProt P78368); assay: Competitive binding affinity to CSNK1G2 (unknown origin) at 10 uM in presence of ATP relative to control
Chain of Casein kinase I isoform gamma-2 (Homo sapiens) (P78368 whole entry, looked up, canonical isoform): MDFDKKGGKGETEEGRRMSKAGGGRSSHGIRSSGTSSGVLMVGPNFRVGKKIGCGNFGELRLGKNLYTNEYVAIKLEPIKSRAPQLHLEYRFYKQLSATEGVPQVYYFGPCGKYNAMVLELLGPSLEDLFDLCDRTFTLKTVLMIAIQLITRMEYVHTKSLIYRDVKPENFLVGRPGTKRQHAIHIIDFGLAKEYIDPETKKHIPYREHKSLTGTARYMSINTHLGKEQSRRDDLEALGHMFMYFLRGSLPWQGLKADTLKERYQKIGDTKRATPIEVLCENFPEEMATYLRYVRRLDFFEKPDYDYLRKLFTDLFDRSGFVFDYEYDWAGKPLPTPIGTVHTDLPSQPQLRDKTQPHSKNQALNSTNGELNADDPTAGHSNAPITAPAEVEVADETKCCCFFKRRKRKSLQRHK

[6] = biological target: T2, Tyrosine-protein kinase TXK (Homo sapiens) (UniProt P42681); assay: Competitive binding affinity to TXK (unknown origin) at 10 uM in presence of ATP relative to control; method in brief: as §1
T2 sequence (whole entry): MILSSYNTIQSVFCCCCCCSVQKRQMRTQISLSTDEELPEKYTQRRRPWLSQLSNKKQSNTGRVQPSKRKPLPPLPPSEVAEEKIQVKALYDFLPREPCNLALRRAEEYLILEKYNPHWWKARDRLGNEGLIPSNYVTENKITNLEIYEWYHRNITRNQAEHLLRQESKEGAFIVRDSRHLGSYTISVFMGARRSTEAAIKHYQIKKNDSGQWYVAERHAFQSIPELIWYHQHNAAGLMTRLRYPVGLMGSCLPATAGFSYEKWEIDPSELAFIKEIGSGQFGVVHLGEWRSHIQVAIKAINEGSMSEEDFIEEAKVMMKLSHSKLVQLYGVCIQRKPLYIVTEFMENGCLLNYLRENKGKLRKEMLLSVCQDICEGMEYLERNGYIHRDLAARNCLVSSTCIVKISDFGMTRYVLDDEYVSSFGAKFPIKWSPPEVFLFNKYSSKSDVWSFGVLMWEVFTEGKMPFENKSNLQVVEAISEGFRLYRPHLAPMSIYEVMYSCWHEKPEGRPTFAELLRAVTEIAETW

[7] = biological target: Mitogen-activated protein kinase 8 (Homo sapiens, UniProt P45983); assay: Competitive binding affinity to JNK1 (unknown origin) at 10 uM in presence of ATP relative to control
Chain of Mitogen-activated protein kinase 8 (P45983 whole entry): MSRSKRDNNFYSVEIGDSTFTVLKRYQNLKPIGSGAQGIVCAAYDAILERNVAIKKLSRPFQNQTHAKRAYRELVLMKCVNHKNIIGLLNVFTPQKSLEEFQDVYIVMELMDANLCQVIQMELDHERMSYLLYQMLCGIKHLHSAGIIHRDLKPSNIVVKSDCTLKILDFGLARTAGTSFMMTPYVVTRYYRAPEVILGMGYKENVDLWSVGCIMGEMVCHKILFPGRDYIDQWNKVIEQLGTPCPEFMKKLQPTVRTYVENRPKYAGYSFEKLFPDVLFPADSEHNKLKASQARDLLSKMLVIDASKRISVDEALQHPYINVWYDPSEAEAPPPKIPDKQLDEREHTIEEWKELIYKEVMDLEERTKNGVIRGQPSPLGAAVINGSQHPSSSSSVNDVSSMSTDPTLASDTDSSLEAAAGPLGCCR
Method in brief: (§3)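 In vitro ATP-site competition binding assay across a diverse panel of 128 kinases, with each compound tested at a single concentration. Kinase binding is expressed relative to control.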

[8] = biological target: Serine/threonine-protein kinase pim-2 (Homo sapiens) (UniProt Q9P1W9); assay: Competitive binding affinity to PIM2 (unknown origin) at 10 uM in presence of ATP relative to control; method in brief: as §3
Chain of Serine/threonine-protein kinase pim-2 (Homo sapiens) (Q9P1W9 whole entry, looked up): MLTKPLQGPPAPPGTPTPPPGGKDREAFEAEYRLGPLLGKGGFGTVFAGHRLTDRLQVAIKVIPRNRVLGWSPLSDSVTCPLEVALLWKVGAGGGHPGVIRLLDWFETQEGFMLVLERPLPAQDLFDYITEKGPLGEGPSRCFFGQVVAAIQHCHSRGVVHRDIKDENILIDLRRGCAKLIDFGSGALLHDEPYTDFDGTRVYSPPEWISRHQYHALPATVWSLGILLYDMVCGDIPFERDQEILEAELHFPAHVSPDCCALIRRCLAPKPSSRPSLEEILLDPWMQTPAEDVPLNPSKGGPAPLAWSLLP

[9] = biological target: T3, Membrane-associated tyrosine- and threonine-specific cdc2-inhibitory kinase (Homo sapiens) (UniProt Q99640); assay: Competitive binding affinity to PKMYT1 (unknown origin) at 10 uM in presence of ATP relative to control; method in brief: as §1
T3 sequence (whole entry): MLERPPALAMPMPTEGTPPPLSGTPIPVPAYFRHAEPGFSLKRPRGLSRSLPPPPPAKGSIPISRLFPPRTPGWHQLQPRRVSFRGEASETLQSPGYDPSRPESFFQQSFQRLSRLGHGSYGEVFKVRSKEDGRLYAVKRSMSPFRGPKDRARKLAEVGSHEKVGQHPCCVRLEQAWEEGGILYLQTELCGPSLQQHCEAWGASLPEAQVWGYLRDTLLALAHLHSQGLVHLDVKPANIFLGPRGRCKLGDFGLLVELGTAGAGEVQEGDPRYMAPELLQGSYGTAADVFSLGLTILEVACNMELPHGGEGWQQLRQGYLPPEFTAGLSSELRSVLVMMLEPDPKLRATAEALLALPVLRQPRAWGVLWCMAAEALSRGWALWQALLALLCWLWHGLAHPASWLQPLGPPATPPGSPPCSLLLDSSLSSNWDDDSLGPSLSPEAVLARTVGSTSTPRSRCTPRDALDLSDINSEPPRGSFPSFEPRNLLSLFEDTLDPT

[10] = biological target: RAF proto-oncogene serine/threonine-protein kinase (Homo sapiens) (UniProt P04049); assay: Competitive binding affinity to RAF1 (unknown origin) at 10 uM in presence of ATP relative to control; method in brief: as §1
Chain of RAF proto-oncogene serine/threonine-protein kinase (Homo sapiens) (P04049 whole entry): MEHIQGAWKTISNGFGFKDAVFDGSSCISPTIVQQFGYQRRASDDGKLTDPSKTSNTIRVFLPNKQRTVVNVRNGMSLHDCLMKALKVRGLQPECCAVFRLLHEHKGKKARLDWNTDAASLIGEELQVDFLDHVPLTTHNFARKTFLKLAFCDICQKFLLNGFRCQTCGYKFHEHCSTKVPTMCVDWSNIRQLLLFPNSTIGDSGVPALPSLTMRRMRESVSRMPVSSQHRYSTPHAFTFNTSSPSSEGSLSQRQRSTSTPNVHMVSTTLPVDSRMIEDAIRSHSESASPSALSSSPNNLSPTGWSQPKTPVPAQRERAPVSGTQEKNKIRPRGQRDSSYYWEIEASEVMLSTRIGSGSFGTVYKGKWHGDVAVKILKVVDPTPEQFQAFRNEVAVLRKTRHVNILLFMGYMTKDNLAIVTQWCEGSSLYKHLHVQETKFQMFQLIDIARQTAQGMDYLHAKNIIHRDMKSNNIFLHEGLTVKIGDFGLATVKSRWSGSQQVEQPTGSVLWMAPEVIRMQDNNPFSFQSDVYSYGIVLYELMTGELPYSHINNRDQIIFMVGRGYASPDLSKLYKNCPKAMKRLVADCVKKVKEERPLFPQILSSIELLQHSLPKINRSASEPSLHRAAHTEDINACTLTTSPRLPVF

[11] = biological target: cAMP-dependent protein kinase catalytic subunit alpha (Homo sapiens) (UniProt P17612); assay: Competitive binding affinity to PKAC-alpha (unknown origin) at 10 uM in presence of ATP relative to control; method in brief: as §1

Chain of Ribosomal protein S6 kinase alpha-3 (Homo sapiens) (P51812 whole entry, the tested form may be a part): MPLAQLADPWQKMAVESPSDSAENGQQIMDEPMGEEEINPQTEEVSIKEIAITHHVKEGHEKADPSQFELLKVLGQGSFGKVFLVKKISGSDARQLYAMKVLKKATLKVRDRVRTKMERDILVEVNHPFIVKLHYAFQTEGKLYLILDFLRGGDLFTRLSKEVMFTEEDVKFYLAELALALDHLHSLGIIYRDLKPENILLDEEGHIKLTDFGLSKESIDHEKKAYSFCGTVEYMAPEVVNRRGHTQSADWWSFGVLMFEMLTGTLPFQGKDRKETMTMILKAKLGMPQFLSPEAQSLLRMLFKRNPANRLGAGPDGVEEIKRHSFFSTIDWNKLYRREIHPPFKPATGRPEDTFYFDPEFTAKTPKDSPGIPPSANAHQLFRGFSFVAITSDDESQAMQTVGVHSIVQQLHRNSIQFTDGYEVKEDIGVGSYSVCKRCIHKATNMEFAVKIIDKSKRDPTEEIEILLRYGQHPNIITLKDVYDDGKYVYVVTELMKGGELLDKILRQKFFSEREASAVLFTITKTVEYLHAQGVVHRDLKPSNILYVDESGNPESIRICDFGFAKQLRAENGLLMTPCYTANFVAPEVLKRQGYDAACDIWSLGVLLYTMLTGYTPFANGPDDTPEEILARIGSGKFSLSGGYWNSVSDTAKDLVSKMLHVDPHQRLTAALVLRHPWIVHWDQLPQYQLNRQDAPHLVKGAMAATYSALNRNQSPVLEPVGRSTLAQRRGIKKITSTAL

SMILES | inhibition [1] | inhibition [2] | inhibition [3] | inhibition [4] | inhibition [5] | inhibition [6] | inhibition [7] | inhibition [8] | inhibition [9] | inhibition [10] | inhibition [11]
O[C@H]1CC[C@H](Nc2nccc(-c3n[nH]c4ccccc34)n2)CC1 | 97% | 100% | 74% | 92% | 74% | < 50% | 100% | 100% | 89% | < 50% | < 50%
N[C@H]1CC[C@H](Nc2nccc(-n3nnc4ccccc43)n2)CC1 | 84% | < 50% | < 50% | 100% | 100% | < 50% | 99% | 99% | < 50% | < 50% | < 50%
O=C([C@H]1CC[C@H](Nc2nccc(-n3nnc4ccccc43)n2)CC1)N1CCOCC1 | 90% | < 50% | < 50% | 75% | 76% | < 50% | 100% | 78% | < 50% | < 50% | < 50%
CS(=O)(=O)CCCOc1cccc2c1ccn2-c1ccnc(N[C@H]2CC[C@H](C(=O)N3CCC(O)CC3)CC2)n1 | – | – | – | – | – | – | > 85% | – | – | – | –

More lines, now with the values ahead:

inhibition [1] | inhibition [2] | inhibition [3] | inhibition [4] | inhibition [5] | inhibition [6] | inhibition [7] | inhibition [8] | inhibition [9] | inhibition [10] | inhibition [11] | SMILES
< 50% | < 50% | < 50% | < 50% | < 50% | < 50% | 98% | 86% | < 50% | < 50% | < 50% | O[C@H]1CC[C@H](Nc2nccc(-n3ccc4ccccc43)n2)CC1
77% | < 50% | < 50% | 97% | 50% | < 50% | 99% | 98% | < 50% | < 50% | < 50% | O[C@H]1CC[C@H](Nc2nccc(-n3nnc4ccccc43)n2)CC1
< 50% | < 50% | < 50% | < 50% | < 50% | < 50% | 99% | 99% | < 50% | < 50% | < 50% | O[C@H]1CC[C@H](Nc2nccc(-n3ncc4ccccc43)n2)CC1
